The list is not random: actives were taken first. Their share in the collection is about 2.5%.
MC4R barr agon: agonists of human melanocortin 4 receptor (MC4R) beta-arrestin. P32245. U2OS MC4R beta-arrestin complementation, luminescence; percent of melanotan II response, DMSO zero. activation, % at 8.9 µM. hit rate 0.98% among 360,000. AID 540308;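 active means activation above a per-plate cutoff, the mean activation of sample wells on that plate plus 3 SD, cut at about 8% in these data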
Target sequence (P32245 whole entry, looked up): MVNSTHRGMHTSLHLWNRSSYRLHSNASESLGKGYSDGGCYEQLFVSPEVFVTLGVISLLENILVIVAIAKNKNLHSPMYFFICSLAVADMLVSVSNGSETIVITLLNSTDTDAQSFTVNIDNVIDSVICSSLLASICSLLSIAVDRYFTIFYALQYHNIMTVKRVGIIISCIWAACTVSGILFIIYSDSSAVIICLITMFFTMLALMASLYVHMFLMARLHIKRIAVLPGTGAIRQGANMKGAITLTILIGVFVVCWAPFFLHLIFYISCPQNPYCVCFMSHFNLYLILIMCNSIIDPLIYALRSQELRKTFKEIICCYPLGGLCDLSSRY
NLRP3 yeast inh: inhibitors of NALP3 inflammasome in yeast | Yeast reconstituted NLRP3/ASC/caspase-1, beta-gal luminescence, 24 h | hit rate 0.39% among 330,000 | inhibition, % at 10 µM;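 active means inhibition of 50% or more; inactive means inhibition below 50%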;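 further: plate controls were induced DMSO wells for no effect and uninduced yeast grown without galactose for full effect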
MC4R antagonist: antagonists of human melanocortin 4 receptor (MC4R) | P32245 | MC4R-expressing cells, MTII-stimulated cAMP, LANCE TR-FRET | inhibition, % at 6.5 µM | hit rate 0.48% among 360,000;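 active means inhibition above its plate's cutoff, the mean of tested wells on that plate plus 3 SD, cut at about 29% in these data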;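 further: 0% = Melanotan II alone and 100% = Melanotan II plus saturating MCL0020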
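System – human MC4R-expressing U2OS cells · Also added – Melanotan II · Dosing – one concentration, 6.5 µM nominal · Timing – 30-min compound, 1-h challenge, 1-h detection, room temperature · Measured by – Eu-cAMP/anti-cAMP TR-FRET, emission 671 nm · Replicates – singlicate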
Bfl-1 A1 inh: inhibitors of the anti-apoptotic protein A1, read as caspase activation; hit rate 0.066% among 330,000; MEF A1-2A-BIM cells, Caspase-Glo 3/7 luminescence, 3 h; percent of clofoctol response, vehicle zero; AID 2462; caspase activation, % (no concentration beside the values);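 active means over half of replicate activation scores above 10%, or exactly half above 10 with the replicate mean above 10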
NALP1 yeast inh: blocks the NALP1 inflammasome reconstituted in yeast; S. cerevisiae NALP1/ASC/caspase-1 growth, X-gal OD620, 72 h; inhibition, % at 10 µM; hit rate 0.61% among 280,000; in the data active means inhibition mostly above about 24%, no sharp cut-off; inactive means mostly below about 32%
Tb MetRS inh: Trypanosoma brucei MetRS inhibition. purified T. brucei MetRS, ATP depletion, Kinase-Glo luminescence. inhibition, % at 11.9 µM. hit rate 0.4% among 360,000;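 active means inhibition above a per-plate cutoff of the control wells' mean inhibition plus 3 SD, cut at about 5.5% in these data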;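 further: 0% = DMSO wells median and 100% = median of wells with control inhibitor compound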
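Assay system: T. brucei methionyl-tRNA synthetase, purified | Medium: HEPES buffer with MgCl2, KCl, DTT, spermine, BSA, pyrophosphatase | Compound: 11.9 µM single point | Incubation: 15 min enzyme-compound preincubation, 2 h reaction, 10 min detection, 25 °C | Measured by: Kinase-Glo luciferase luminescence reporting remaining unconsumed ATP | Measure: % inhibition normalized to control-well medians | Replication: Singlicate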
* marks the source's active call; other numbers are inactive results; nt = not tested or not shown.

SMILES	MC4R barr agon	NLRP3 yeast inh	MC4R antagonist	Bfl-1 A1 inh	NALP1 yeast inh	Tb MetRS inh
Nc1nc(SCC(=O)c2cc3ccccc3o2)n[nH]1	-3	-2	6	2	22*	-1
COc1ccc(C#Cc2c(-c3ccc(OC)cc3)oc3ccc(-c4ccc(OC)cc4)cc23)cc1	-2	-1	3	-2	nt	0
Cc1cccc(N2CC(C(=O)Nc3ccccc3N3CCOCC3)CC2=O)c1C (centres undefined)	-2	9	6	-1	nt	0
Nc1nonc1C(=O)NCCN=Cc1cc(Cc2ccccc2)cc(Br)c1O	9.2*	18	5	-1	11	0
O=C(NCC(c1ccco1)N1CCN(c2ccc(F)cc2)CC1)OCc1ccccc1 (centres undefined)	8.3*	-17	5	-3	17	0
O=C1NC2=C(C(=O)CCC2)C(c2ccc(OC(F)F)cc2)N1 (centres undefined)	0	15	12	0	22	0
CCCCCC(=O)N1C[C@@H](O)[C@H](n2cc(COC(=O)c3ccccc3)nn2)C[C@@H]1c1ccccc1	2	nt	4	nt	nt	-1
Cc1ccc(OCCCCN(C)Cc2ccccc2)c(Br)c1	2	20	4	0	51*	0
CCC(c1nnnn1C(C)(C)CC)N(CCCO)Cc1cc2cc(C)cc(C)c2[nH]c1=O (centres undefined)	-1	nt	1	nt	35*	-1
COc1ccccc1N1CCN(C(=O)C(C)NC(=O)c2ccco2)CC1 (centres undefined)	-1	6	8	0	nt	0
CC(C)C(=O)c1cn(CC(=O)O)c2ccccc12	-1	-3	-2	0	26*	-2
Cc1sc2nc(CSc3nc4ccccc4s3)[nH]c(=O)c2c1C	nt	5	nt	1	36*	nt
CN(Cc1ccccc1F)C(=O)CCNC(=O)c1ccc(C(C)(C)C)cc1	1	10	-2	1	nt	0
CO/N=C/CC(=O)c1ccc(-c2ccccc2)cc1	-3	48	12	-2	7	0
COc1ccc(-c2c(C)nc(N)nc2-c2ccc(OCc3ccc(C)cc3)cc2O)cc1OC	9.6*	21	4	1	23	-1
CCOC(=O)c1c(NC(=O)C2CCCO2)sc(C(N)=O)c1C (centres undefined)	2	-14	0	0	32	-1
CCCCn1c(N)c(N(C)C(=O)c2ccc(OCC3CCCO3)cc2)c(=O)[nH]c1=O (centres undefined)	1	8	-4	nt	nt	0
C[C@@H]1CN([C@H](C)CO)C(=O)CCCn2nncc2CO[C@@H]1CN(C)C(=O)c1cc(-c2ccccc2)on1	0	nt	3	nt	nt	-1
Cc1[nH]n(-c2ccccc2)c(=O)c1C(C[N+](=O)[O-])c1ccc(Br)cc1 (centres undefined)	2	36	-5	2	65*	3
O=C(COc1ccc(C2SCCS2)cc1)Nc1ccc(Cl)cc1	-1	30	10	0	nt	0
Cc1ccc(-c2nnc(N(C)C(=O)c3cccnc3)s2)cc1	-3	37	9	-2	41*	0
CCN1C(=O)[C@H]2[C@H]3CN=C(SCC4CC4)N3[C@@](CC)(C(=O)OC)[C@H]2C1=O	1	nt	3	nt	nt	-1
CCOC(=O)c1ccccc1NC(=O)C1CCCO1 (centres undefined)	-2	23	2	0	0	0
O=C(c1cc(COc2c(F)cccc2F)on1)N1CC[C@@H]2CCCC[C@H]2C1	0	nt	-1	nt	nt	0
COc1cc(NC(=O)CN(C)S(=O)(=O)c2ccc(-c3ccc(=O)[nH]n3)s2)cc(OC)c1	-1	17	0	0	11	1
O=C(COC(=O)c1cccc(Br)c1)NC(=O)NC1CCCC1	8.8*	4	2	nt	nt	0
CCOC(=O)C1CCCN(C(=O)Nc2c(-c3ccccc3)noc2C)C1 (centres undefined)	0	10	0	0	36*	0
Nn1c(SCc2ccccc2F)nnc1-c1ccccn1	-1	-6	14	1	2	0
CC(C)Oc1ccc(C(=O)N(CN2CCCC2=O)c2ccc(F)cc2)cc1	-1	-3	13	0	41*	-1

Assay outcomes as filed in PubChem.
